Data from ChEMBL document CHEMBL4765405, “Design, synthesis and biological activities of novel pleuromutilin derivatives with a substituted triazole moiety as potent antibacterial agents” (Eur J Med Chem, 2020).
In brackets after ≈: the same amount, converted by molar mass. Activity calls are given as the source filed them. The rule behind the calls is not given here.

What was measured:
[1] = system: Staphylococcus aureus; assay: Antibacterial activity against methicillin-resistant Staphylococcus aureus ATCC 43300 after 24 hrs by CLSI based broth micro dilution method; type: functional
Procedure, shortened: (§1)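 Broth microdilution run per CLSI. MRSA ATCC 43300 served as the QC strain, with the CLSI QC range as reference. S. aureus AD3 and 144 are clinical isolates from Guangdong Province. Pleuromutilin and tiamulin were run as reference drugs.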

[2] = system: Staphylococcus aureus; assay: Antibacterial activity against Staphylococcus aureus ATCC 29213 after 24 hrs by CLSI based broth micro dilution method; type: functional; procedure, shortened: as §1
[3] = system: Staphylococcus aureus; assay: Antibacterial activity against Staphylococcus aureus AD3 after 24 hrs by CLSI based broth micro dilution method; type: functional
Procedure, shortened: (§2)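 CLSI broth microdilution MIC against S. aureus ATCC 43300 (MRSA), ATCC 29213, clinical isolates AD3 and 144 (Guangdong Province), and E. coli ATCC 25922; ATCC 43300 served as QC strain, with the CLSI quality control range as reference.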

[4] = system: Staphylococcus aureus; assay: Antibacterial activity against Staphylococcus aureus 144 after 24 hrs by CLSI based broth micro dilution method; type: functional; procedure, shortened: as §1
[5] = system: Escherichia coli; assay: Antibacterial activity against Escherichia coli ATCC 25922 after 24 hrs by CLSI based broth micro dilution method; type: functional; procedure, shortened: as §2
[6] = system: Staphylococcus aureus; assay: Bactericidal activity against methicillin-resistant Staphylococcus aureus ATCC 43300 preincubated 16 to 20 hrs followed by subculturing and measured after over night; type: functional
Procedure, shortened: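 MBC determined by the CLSI broth microdilution method against MRSA ATCC 43300, with ATCC 43300 also serving as the QC strain. Pleuromutilin and tiamulin were reference drugs.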

[7] = system: Staphylococcus aureus; assay: Bactericidal activity against Staphylococcus aureus ATCC 29213 preincubated 16 to 20 hrs followed by subculturing and measured after over night; type: functional
Procedure, shortened: (§3)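 MBC by CLSI broth microdilution on the same strain panel: S. aureus ATCC 43300, ATCC 29213, clinical isolates AD3 and 144, E. coli ATCC 25922; ATCC 43300 served as QC strain.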

[8] = system: Staphylococcus aureus; assay: Bactericidal activity against Staphylococcus aureus AD3 preincubated 16 to 20 hrs followed by subculturing and measured after over night; type: functional; procedure, shortened: as §3
[9] = system: Staphylococcus aureus; assay: Bactericidal activity against Staphylococcus aureus 144 preincubated 16 to 20 hrs followed by subculturing and measured after over night; type: functional; procedure, shortened: as §3
[10] = system: Escherichia coli; assay: Bactericidal activity against Escherichia coli ATCC 25922 preincubated 16 to 20 hrs followed by subculturing and measured after over night; type: functional; procedure, shortened: as §3
[11] = Ratio of MBC for bactericidal activity against methicillin-resistant Staphylococcus aureus ATCC 43300 to MIC for antibacterial activity against methicillin-resistant Staphylococcus aureus ATCC 4330; type: functional
[12] = system: Staphylococcus aureus; assay: Bactericidal activity against methicillin-resistant Staphylococcus aureus ATCC 43300 assessed as reduction in bacterial growth at > 8 time of MIC concentration preincubated up to 24 hrs followed by subculturing and measured after 20 hrs by time-kill assay; type: functional, organism-based; details: time hrs <=44

Row | SMILES | MIC [1] | MIC [2] | MIC [3] | MIC [4] | MIC [5] | MBC [6] | MBC [7] | MBC [8] | MBC [9] | MBC [10] | Ratio [11] | Activity [12]
1 | C=C[C@]1(C)C[C@@H](OC(=O)CSc2ccccc2NC(=O)Cn2cc(CN3CCN(c4cccc([N+](=O)[O-])c4)CC3)nn2)[C@]2(C)[C@H](C)CC[C@]3(CCC(=O)[C@H]32)[C@@H](C)[C@@H]1O | 0.125 µg/mL (≈ 0.154 µM) | 0.25 µg/mL (≈ 0.307 µM) | 0.25 µg/mL (≈ 0.307 µM) | 0.25 µg/mL (≈ 0.307 µM) | > 32 µg/mL | 0.25 µg/mL (≈ 0.307 µM) | 0.25 µg/mL (≈ 0.307 µM) | 0.5 µg/mL (≈ 0.614 µM) | 0.5 µg/mL (≈ 0.614 µM) | > 32 µg/mL | 1 | Active
2 | C=C[C@]1(C)C[C@@H](OC(=O)CSc2ccccc2NC(=O)Cn2cc(CN3CCN(c4ccc([N+](=O)[O-])cc4)CC3)nn2)[C@]2(C)[C@H](C)CC[C@]3(CCC(=O)[C@H]32)[C@@H](C)[C@@H]1O | 0.125 µg/mL (≈ 0.154 µM) | 0.125 µg/mL (≈ 0.154 µM) | 0.25 µg/mL (≈ 0.307 µM) | 0.25 µg/mL (≈ 0.307 µM) | > 32 µg/mL | 0.25 µg/mL (≈ 0.307 µM) | 0.125 µg/mL (≈ 0.154 µM) | 0.5 µg/mL (≈ 0.614 µM) | 0.25 µg/mL (≈ 0.307 µM) | > 32 µg/mL | 1 | Active
3 | C=C[C@]1(C)C[C@@H](OC(=O)CSc2ccccc2NC(=O)Cn2cc(CN3CCN(c4cccc(Cl)c4)CC3)nn2)[C@]2(C)[C@H](C)CC[C@]3(CCC(=O)[C@H]32)[C@@H](C)[C@@H]1O | 2 µg/mL (≈ 2.49 µM) | 1 µg/mL (≈ 1.24 µM) | 2 µg/mL (≈ 2.49 µM) | 2 µg/mL (≈ 2.49 µM) | > 32 µg/mL | 4 µg/mL (≈ 4.98 µM) | 1 µg/mL (≈ 1.24 µM) | 2 µg/mL (≈ 2.49 µM) | 4 µg/mL (≈ 4.98 µM) | > 32 µg/mL | 1 | 
4 | C=C[C@]1(C)C[C@@H](OC(=O)CSc2ccccc2NC(=O)Cn2cc(CN3CCCC3)nn2)[C@]2(C)[C@H](C)CC[C@]3(CCC(=O)[C@H]32)[C@@H](C)[C@@H]1O | 0.25 µg/mL (≈ 0.369 µM) | 0.25 µg/mL (≈ 0.369 µM) | 0.25 µg/mL (≈ 0.369 µM) | 0.25 µg/mL (≈ 0.369 µM) | > 32 µg/mL | 0.5 µg/mL (≈ 0.738 µM) | 4 µg/mL (≈ 5.9 µM) | 0.5 µg/mL (≈ 0.738 µM) | 0.5 µg/mL (≈ 0.738 µM) | > 32 µg/mL | 1 | 
5 | C=C[C@]1(C)C[C@@H](OC(=O)CSc2ccccc2NC(=O)Cn2cc(CN3CCN(c4ccccc4)CC3)nn2)[C@]2(C)[C@H](C)CC[C@]3(CCC(=O)[C@H]32)[C@@H](C)[C@@H]1O | 0.5 µg/mL (≈ 0.65 µM) | 0.5 µg/mL (≈ 0.65 µM) | 0.5 µg/mL (≈ 0.65 µM) | 1 µg/mL (≈ 1.3 µM) | > 32 µg/mL | 0.5 µg/mL (≈ 0.65 µM) | 0.5 µg/mL (≈ 0.65 µM) | 1 µg/mL (≈ 1.3 µM) | 2 µg/mL (≈ 2.6 µM) | > 32 µg/mL | 1 | 
6 | C=C[C@]1(C)C[C@@H](OC(=O)CSc2ccccc2NC(=O)Cn2cc(CN3CCOCC3)nn2)[C@]2(C)[C@H](C)CC[C@]3(CCC(=O)[C@H]32)[C@@H](C)[C@@H]1O | 0.5 µg/mL (≈ 0.721 µM) | 0.5 µg/mL (≈ 0.721 µM) | 1 µg/mL (≈ 1.44 µM) | 1 µg/mL (≈ 1.44 µM) | > 32 µg/mL | 1 µg/mL (≈ 1.44 µM) | 0.5 µg/mL (≈ 0.721 µM) | 2 µg/mL (≈ 2.88 µM) | 1 µg/mL (≈ 1.44 µM) | > 32 µg/mL | 1 | 
7 | C=C[C@]1(C)C[C@@H](OC(=O)CSc2ccccc2NC(=O)Cn2cc(CN3CCCC(CO)C3)nn2)[C@]2(C)[C@H](C)CC[C@]3(CCC(=O)[C@H]32)[C@@H](C)[C@@H]1O (some centres undefined) | 0.5 µg/mL (≈ 0.693 µM) | 0.5 µg/mL (≈ 0.693 µM) | 0.5 µg/mL (≈ 0.693 µM) | 0.5 µg/mL (≈ 0.693 µM) | > 32 µg/mL | 0.5 µg/mL (≈ 0.693 µM) | 0.5 µg/mL (≈ 0.693 µM) | 1 µg/mL (≈ 1.39 µM) | 0.5 µg/mL (≈ 0.693 µM) | > 32 µg/mL | 1 | 
